Measured values as given in ChEMBL document CHEMBL1146324, “Discovery of (Z)-2-phenyl-3-(1H-pyrrol-2-yl)acrylonitrile derivatives active against Haemonchus contortus and Ctenocephalides felis (cat flea)” (2007).
Active and inactive are the calls of the source. The rule behind the calls is not given here.

Experiments:
[1] = test system: Ctenocephalides felis; experiment: Parasiticidal activity against Ctenocephalides felis after 8 hrs; assay type: functional
How it was run: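 Cat flea contact assay: compound applied in acetone to the base of four flasks at 1.26 µg/cm², held at 25 ± 1 °C and 75 ± 5% humidity. Dead fleas counted at 8 h, and pooled counts converted to percent mortality.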

[2] = test system: Haemonchus contortus; experiment: Parasiticidal activity against Haemonchus contortus McMaster; assay type: functional
How it was run: (§1)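 Larval development assay with Haemonchus contortus larvae. The endpoint was LD99, and the assay was performed by an external screening contractor.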

[3] = test system: Ctenocephalides felis; experiment: Parasiticidal activity against Ctenocephalides felis after 24 hrs; assay type: functional; parameters: concentration or dose not given beside the values
How it was run: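 Single-dose in vitro cat flea assay: compound in acetone (0.5 mL) coated on the base of four 100 mL flasks at 1.26 µg/cm². Flasks held at 25 ± 1 °C and 75 ± 5% humidity for 24 h. Dead fleas counted per flask, and pooled data expressed as percent mortality.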

[4] = test system: Ctenocephalides felis; experiment: Parasiticidal activity against Ctenocephalides felis; assay type: functional
[5] = Cytotoxicity against mouse NS1 cells; assay type: functional
[6] = test system: Haemonchus contortus; experiment: Parasiticidal activity against avermectin-resistant Haemonchus contortus CAVR; assay type: functional; how it was run: as §1
[7] = test system: Haemonchus contortus; experiment: Parasiticidal activity against benzimidazole-resistant Haemonchus contortus Lawes; assay type: functional; how it was run: as §1
[8] = test system: Haemonchus contortus; experiment: Parasiticidal activity against levamisole-resistant Haemonchus contortus Lawes; assay type: functional; how it was run: as §1
[9] = test system: Bacillus subtilis; experiment: Parasiticidal activity against Bacillus subtilis; assay type: functional
[10] = test system: Teladorsagia circumcincta; experiment: Parasiticidal activity against Ostertagia circumcincta McMaster; assay type: functional
[11] = test system: Trichostrongylus colubriformis; experiment: Parasiticidal activity against Trichostrongylus colubriformis; assay type: functional
[12] = test system: Saccharomyces cerevisiae; experiment: Parasiticide activity against Saccharomyces cerevisiae; assay type: functional, organism-based

Compound	LD99 [2] [µM]	Activity [3] [%]	also measured
CCOCn1cccc1/C=C(\C#N)c1ccc(Cl)cc1	19		Activity [1]: 6%
CC(C)=CCn1cccc1/C=C(\C#N)c1ccc(Cl)cc1	>51	0	
N#C/C(=C\c1ccc[nH]1)c1ccccc1C#N	>68	11	
N#C/C(=C\c1ccc[nH]1)c1ccc(F)c(Cl)c1	5.1	5	
N#C/C(=C\c1ccc[nH]1)c1ccccc1F	12	92	LC50 [4]: 0.59 ug/sq.cm
N#C/C(=C\c1ccc[nH]1)c1cccc(Br)c1	3.4	24	
N#C/C(=C\c1ccc[nH]1)c1ccc(F)c(F)c1	7.6	17	
N#C/C(=C\c1ccc[nH]1)c1ccc(F)cc1F	11	5	
N#C/C(=C\c1ccc[nH]1)c1ccc([N+](=O)[O-])cc1	>63	6	
N#C/C(=C\c1cc(Br)c[nH]1)c1ccc(Cl)cc1	1.5	23	
N#C/C(=C\c1ccc[nH]1)c1ccc(Cl)c(Cl)c1	2.9	41	
N#C/C(=C\c1ccc[nH]1)c1ccc(-c2ccccc2)cc1	28	46	
Cc1ccc(/C(C#N)=C/c2ccc[nH]2)c(C)c1		44	
c1ccc([C@H]2CN3CCSC3=N2)cc1 [LEVAMISOLE]	0.66		
Cc1cccc(/C(C#N)=C/c2ccc[nH]2)c1	6	42	
N#C/C(=C\c1cc(Cl)c(Cl)[nH]1)c1ccc(Cl)cc1	10	15	
COc1ccc(/C(C#N)=C/c2ccc[nH]2)cc1	6.7	31	
N#C/C(=C\c1ccc[nH]1)c1ccc(Cl)cc1Cl	11	8	
N#Cc1nn(-c2c(Cl)cc(C(F)(F)F)cc2Cl)c(N)c1[S+]([O-])C(F)(F)F (stereo unspecified) [FIPRONIL]			LC50 [4]: 0.018 ug/sq.cm
CC(C)(C)OC(=O)n1cccc1/C=C(\C#N)c1ccc(Cl)cc1	11	9	
N#CC(C#N)=Cc1cc(Cl)c(Cl)[nH]1	1.8		LD99 [5]: 13 µM; LD99 [6]: 2.2 µM; LD99 [7]: 2.2 µM; LD99 [8]: 2.2 µM; LD99 [9]: 1.7 µM; Activity [4]: inactive; LD99 [10]: 2.2 µM; LD99 [11]: 9 µM; Activity [12]: inactive

Compound	LD99 [2] [µM]	Activity [3] [%]	also measured
CCN(CC)C(=O)n1cccc1/C=C(\C#N)c1ccc(Cl)cc1	11	8	
N#C/C(=C\c1ccc[nH]1)c1ccc(Cl)cc1F	10	5	
CC(C)c1ccc(/C(C#N)=C/c2ccc[nH]2)cc1		100	LC50 [4]: 1.32 ug/sq.cm
N#C/C(=C\c1ccc[nH]1)c1ccccc1	2.4	98	LC50 [4]: 0.26 ug/sq.cm
N#C/C(=C\c1ccc[nH]1)c1c(F)cccc1Cl	>61	7	
N#C/C(=C\c1ccc[nH]1)c1ccc(C#N)cc1	46	44	
N#C/C(=C\c1ccc[nH]1)c1ccccc1Cl	12	19	
CCC(=O)n1cccc1/C=C(\C#N)c1ccc(Cl)cc1	1.3	12	
Cn1cccc1/C=C(\C#N)c1ccc(Cl)cc1	7.8		Activity [1]: 13%
N#C/C(=C\c1ccc[nH]1)c1ccc(F)cc1	2	78	LC50 [4]: 0.3 ug/sq.cm
N#C/C(=C\c1cccn1C(=O)c1ccccc1)c1ccc(Cl)cc1	3.8	6	
N#C/C(=C\c1ccc[nH]1)c1ccccc1C(F)(F)F		14	
N#C/C(=C\c1cc(Br)c[nH]1)c1cccc(F)c1	38	18	
N#C/C(=C\c1cc(Br)c[nH]1)c1cccc(C(F)(F)F)c1	9.5		
N#C/C(=C\c1cc(Br)c[nH]1)c1ccc(C(F)(F)F)cc1	>44	15	
N#C/C(=C\c1ccc[nH]1)c1ccc(Cl)cc1	1.8		Activity [1]: 95%; LC50 [4]: 0.17 ug/sq.cm
Cc1ccccc1/C(C#N)=C/c1ccc[nH]1	18	100	LC50 [4]: 0.08 ug/sq.cm
N#C/C(=C\c1ccc[nH]1)c1cccc(F)c1	8	78	LC50 [4]: 0.78 ug/sq.cm
CCc1ccc(/C(C#N)=C/c2ccc[nH]2)cc1	4	58	
IVERMECTIN	0.0057		
N#C/C(=C\c1ccc[nH]1)c1cccc(Cl)c1	3.3	28	

Compound	LD99 [2] [µM]	Activity [3] [%]	also measured
N#C/C(=C\c1ccc[nH]1)c1ccccc1-c1ccccc1		2	
N#C/C(=C\c1ccc[nH]1)c1cc(C(F)(F)F)cc(C(F)(F)F)c1	>45	27	
N#C/C(=C\c1ccc[nH]1)c1c(F)cccc1F	52	17	
Cc1ccc(S(=O)(=O)n2cccc2/C=C(\C#N)c2ccc(Cl)cc2)cc1	31	0	
N#C/C(=C\c1cccn1Cc1ccccc1)c1ccc(Cl)cc1	44	3	
COc1ccccc1/C(C#N)=C/c1ccc[nH]1		9	
N#C/C(=C\c1ccc[nH]1)c1ccc(C(F)(F)F)cc1	3.1	20	
N#C/C(=C\c1ccc[nH]1)c1ccccc1Br	12	30	
N#C/C(=C\c1ccc[nH]1)c1ccc(Br)cc1	0.84	42	
N#C/C(=C\c1ccc[nH]1)c1cccc(Oc2ccccc2)c1	11	10	
N#C/C(=C\c1cc(Br)c[nH]1)c1ccc(Cl)c(Cl)c1	7.3	19	
Cc1cc(C(C#N)c2ccc(Cl)cc2)c(Cl)cc1NC(=O)c1cc(I)cc(I)c1O (stereo unspecified) [CLOSANTEL]	9.4		
N#C/C(=C\c1cc(Br)c[nH]1)c1ccc(F)cc1	17	15	
CN(C)C(=S)n1cccc1/C=C(\C#N)c1ccc(Cl)cc1	32	19	
N#C/C(=C\c1ccc[nH]1)c1ccc(I)cc1	2.2	14	
COC(=O)n1cccc1/C=C(\C#N)c1ccc(Cl)cc1	4.4	16	
CC(C)(C)c1ccc(/C(C#N)=C/c2ccc[nH]2)cc1	13	87	LC50 [4]: 0.48 ug/sq.cm
N#C/C(=C\c1ccc[nH]1)c1cccc(C(F)(F)F)c1	3.6	56	LC50 [4]: 9.9 ug/sq.cm
Cc1ccc(/C(C#N)=C/c2ccc[nH]2)cc1	4.5	69	
N#C/C(=C\c1ccc[nH]1)c1ccc(F)cc1Cl	12	30	
